{"source": "ChEMBL document CHEMBL3808334", "about": "“Synthesis and in vitro evaluation of novel triazine analogues as anticancer agents and their interaction studies with bovine serum albumin” (Eur J Med Chem, 2016)", "assay_type_in_all_cases": "functional", "key": {"[1]": {"assay": "Growth inhibition of human HCT15 cells assessed as cell growth at 10^-7 M incubated for 48 hrs by sulforhodamine B assay", "settings": "HCT-15, 48 h, read-out: Activity", "how_it_was_run": "(§1)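 Cells seeded at 5,000–40,000/well according to doubling time and preincubated 24 h at 37 °C, 5% CO2. Time-zero plates were TCA-fixed. DMSO concentrate was diluted in medium with 50 µg/ml gentamicin to give five concentrations (10-fold or ½ log steps), then exposed 48 h. Cells were TCA-fixed, stained with 0.4% SRB and read at 515 nm. Percent growth was taken against time-zero and control; GI50, TGI and LC50 derived.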"}, "[2]": {"assay": "Growth inhibition of human OVCAR4 cells assessed as cell growth at 10^-6 M incubated for 48 hrs by sulforhodamine B assay", "settings": "OVCAR-4, 48 h, read-out: Activity"}, "[3]": {"assay": "Growth inhibition of human OVCAR3 cells assessed as cell growth at 10^-5 M incubated for 48 hrs by sulforhodamine B assay", "settings": "OVCAR-3, 48 h, read-out: Activity"}, "T47D": {"test_system": "T47D", "assay": "Growth inhibition of human T47D cells incubated for 48 hrs by sulforhodamine B assay", "how_it_was_run": "(§2)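 Cells were plated at 5,000–40,000 per well according to doubling time and preincubated 24 h at 37 °C in 5% CO2; time-zero plates were then TCA-fixed. Five concentrations (10-fold or ½-log dilutions, DMSO stock) were incubated 48 h. Cells were TCA-fixed, stained with 0.4% SRB and read at 515 nm. GI50 was taken where [(Ti−Tz)/(C−Tz)]×100 = 50.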"}, "[4]": {"assay": "Growth inhibition of human SKOV3 cells assessed as cell growth at 10 uM incubated for 48 hrs by sulforhodamine B assay", "settings": "SK-OV-3, 48 h, read-out: Activity"}, "[5]": {"assay": "Growth inhibition of human RPMI8226 cells assessed as cell growth at 10 uM incubated for 48 hrs by sulforhodamine B assay", "settings": "RPMI-8226, 48 h, read-out: Activity"}, "[6]": {"assay": "Growth inhibition of human HL-60(TB) cells assessed as cell growth at 10^-5 M incubated for 48 hrs by sulforhodamine B assay", "settings": "HL-60, 48 h, read-out: Activity", "how_it_was_run": "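Cells plated at 5,000–40,000/well according to doubling time and preincubated 24 h at 37 °C, 5% CO₂, with time-zero plates TCA-fixed. Drugs were kept as DMSO concentrates at 400× the top concentration and diluted in medium with 50 µg/ml gentamicin. Five 10-fold or ½-log dilutions were run for 48 h, followed by SRB staining and A515. Percent growth = (Ti−Tz)/(C−Tz)×100, or (Ti−Tz)/Tz×100 when Ti<Tz.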"}, "MCF7": {"test_system": "MCF7", "assay": "Growth inhibition of human MCF7 cells incubated for 48 hrs by sulforhodamine B assay", "settings": "MCF7, 48 h", "how_it_was_run": "as §2"}, "[7]": {"assay": "Growth inhibition of human UO31 cells assessed as cell growth at 10^-4 M incubated for 48 hrs by sulforhodamine B assay", "settings": "UO-31, 48 h, read-out: Activity"}, "[8]": {"assay": "Growth inhibition of human HCC2998 cells assessed as cell growth at 10^-8 M incubated for 48 hrs by sulforhodamine B assay", "settings": "HCC 2998, 48 h, read-out: Activity", "how_it_was_run": "as §1"}, "SK-MEL-2 [9]": {"test_system": "SK-MEL-2", "assay": "Growth inhibition of human SK-MEL-2 cells assessed as cell growth at 10^-6 M incubated for 48 hrs by sulforhodamine B assay", "settings": "SK-MEL-2, 48 h, read-out: Activity"}, "[10]": {"assay": "Growth inhibition of human Hs 578T cells assessed as cell growth at 10 uM incubated for 48 hrs by sulforhodamine B assay", "settings": "read-out: Activity"}, "[11]": {"assay": "Growth inhibition of human OVCAR4 cells assessed as cell growth at 10^-7 M incubated for 48 hrs by sulforhodamine B assay", "settings": "OVCAR-4, 48 h, read-out: Activity"}, "CCRF-CEM": {"test_system": "CCRF-CEM", "assay": "Growth inhibition of human CCRF-CEM cells assessed as cell growth at 10^-4 M incubated for 48 hrs by sulforhodamine B assay", "settings": "read-out: Activity", "how_it_was_run": "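Leukemia line in the five-dose format: five concentrations from 10-fold or ½-log serial dilutions. Plated at 5,000–40,000 cells per well, preincubated 24 h, then compound added for 48 h at 37 °C, 5% CO₂. Sulforhodamine B absorbance read at 515 nm. Growth is computed against time-zero (Tz) and control (C) readings; GI₅₀ is where [(Ti−Tz)/(C−Tz)]×100 = 50.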"}, "[12]": {"assay": "Growth inhibition of human OVCAR5 cells incubated for 48 hrs by sulforhodamine B assay", "settings": "OVCAR-5, 48 h", "how_it_was_run": "as §2"}, "SK-MEL-2 [13]": {"test_system": "SK-MEL-2", "assay": "Growth inhibition of human SK-MEL-2 cells incubated for 48 hrs by sulforhodamine B assay", "settings": "SK-MEL-2, 48 h", "how_it_was_run": "as §2"}, "NCI/ADR-RES": {"test_system": "NCI/ADR-RES", "assay": "Growth inhibition of human NCI/ADR-RES cells incubated for 48 hrs by sulforhodamine B assay", "how_it_was_run": "as §2"}, "[14]": {"assay": "Growth inhibition of human OVCAR8 cells assessed as cell growth at 10^-6 M incubated for 48 hrs by sulforhodamine B assay", "settings": "OVCAR-8, 48 h, read-out: Activity"}, "[15]": {"assay": "Growth inhibition of human HOP92 cells incubated for 48 hrs by sulforhodamine B assay", "settings": "HOP-92, 48 h", "how_it_was_run": "as §1"}, "[16]": {"assay": "Growth inhibition of human MOLT4 cells incubated for 48 hrs by sulforhodamine B assay", "settings": "MOLT-4, 48 h", "how_it_was_run": "as §2"}, "KM12": {"test_system": "KM12", "assay": "Growth inhibition of human KM12 cells assessed as cell growth at 10^-6 M incubated for 48 hrs by sulforhodamine B assay", "settings": "KM12, 48 h, read-out: Activity"}, "[17]": {"assay": "Growth inhibition of human DU145 cells assessed as cell growth at 10^-8 M incubated for 48 hrs by sulforhodamine B assay", "settings": "DU-145, 48 h, read-out: Activity", "how_it_was_run": "as §1"}, "MDA-MB-231": {"test_system": "MDA-MB-231", "assay": "Growth inhibition of human MDA-MB-231 cells assessed as cell growth at 10^-4 M incubated for 48 hrs by sulforhodamine B assay", "settings": "MDA-MB-231, 48 h, read-out: Activity"}, "[18]": {"settings": "read-out: LC50 (the source's name)"}, "[19]": {"settings": "read-out: pLC50 (the source's name) (converted)"}}}
{"smiles": "Fc1ccc(-c2nc(Nc3ccc(-c4nc5ccccc5[nH]4)cc3)nc(N3CCOCC3)n2)cc1", "values": [{"measurement": "growth at 0.1 µM", "setting": "[1]", "value": 98, "unit": "%"}, {"measurement": "growth at 1 µM", "setting": "[2]", "value": 96, "unit": "%"}, {"measurement": "growth at 10 µM", "setting": "[3]", "value": -61, "unit": "%"}, {"measurement": "GI50", "setting": "T47D; read-out: GI50", "value": 1.88, "unit": "µM"}, {"measurement": "TGI", "setting": "T47D; read-out: TGI", "value": 4.32, "unit": "µM"}, {"measurement": "GI50", "setting": "T47D; read-out: pGI50 (converted)", "value": 1.86, "unit": "µM"}, {"measurement": "TGI", "setting": "T47D; read-out: pTGI (converted)", "value": 4.37, "unit": "µM"}, {"measurement": "growth at 10 µM", "setting": "[4]", "value": 19.6, "unit": "%"}, {"measurement": "growth at 10 µM", "setting": "[5]", "value": -13.8, "unit": "%"}, {"measurement": "growth at 10 µM", "setting": "[6]", "value": -27, "unit": "%"}, {"measurement": "GI50", "setting": "MCF7; read-out: GI50", "value": 2.59, "unit": "µM"}, {"measurement": "CC50", "setting": "MCF7; [18]", "value": "> 100", "unit": "µM"}, {"measurement": "TGI", "setting": "MCF7; read-out: TGI", "value": "> 100", "unit": "µM"}, {"measurement": "GI50", "setting": "MCF7; read-out: pGI50 (converted)", "value": 2.57, "unit": "µM"}, {"measurement": "CC50", "setting": "MCF7; [19]", "value": "> 100", "unit": "µM"}, {"measurement": "TGI", "setting": "MCF7; read-out: pTGI (converted)", "value": "> 100", "unit": "µM"}, {"measurement": "growth at 100 µM", "setting": "[7]", "value": -16, "unit": "%"}, {"measurement": "growth at 0.01 µM", "setting": "[8]", "value": 99, "unit": "%"}, {"measurement": "growth at 1 µM", "setting": "SK-MEL-2 [9]", "value": 99, "unit": "%"}, {"measurement": "growth at 10 µM", "setting": "[10]", "value": -11.9, "unit": "%"}, {"measurement": "growth at 0.1 µM", "setting": "[11]", "value": 104, "unit": "%"}, {"measurement": "growth at 100 µM", "setting": "CCRF-CEM", "value": 13, "unit": "%"}, {"measurement": "GI50", "setting": "[12]; read-out: GI50", "value": 2.7, "unit": "µM"}, {"measurement": "CC50", "setting": "[12]; [18]", "value": "> 100", "unit": "µM"}, {"measurement": "TGI", "setting": "[12]; read-out: TGI", "value": 8.9, "unit": "µM"}, {"measurement": "GI50", "setting": "[12]; read-out: pGI50 (converted)", "value": 2.69, "unit": "µM"}, {"measurement": "CC50", "setting": "[12]; [19]", "value": "> 100", "unit": "µM"}, {"measurement": "TGI", "setting": "[12]; read-out: pTGI (converted)", "value": 8.91, "unit": "µM"}, {"measurement": "GI50", "setting": "SK-MEL-2 [13]; read-out: GI50", "value": 2.33, "unit": "µM"}, {"measurement": "CC50", "setting": "SK-MEL-2 [13]; [18]", "value": "> 100", "unit": "µM"}, {"measurement": "TGI", "setting": "SK-MEL-2 [13]; read-out: TGI", "value": 5.49, "unit": "µM"}, {"measurement": "GI50", "setting": "SK-MEL-2 [13]; read-out: pGI50 (converted)", "value": 2.34, "unit": "µM"}, {"measurement": "CC50", "setting": "SK-MEL-2 [13]; [19]", "value": "> 100", "unit": "µM"}, {"measurement": "TGI", "setting": "SK-MEL-2 [13]; read-out: pTGI (converted)", "value": 5.5, "unit": "µM"}, {"measurement": "GI50", "setting": "NCI/ADR-RES; read-out: GI50", "value": 3.18, "unit": "µM"}, {"measurement": "CC50", "setting": "NCI/ADR-RES; [18]", "value": "> 100", "unit": "µM"}, {"measurement": "TGI", "setting": "NCI/ADR-RES; read-out: TGI", "value": 26.7, "unit": "µM"}, {"measurement": "GI50", "setting": "NCI/ADR-RES; read-out: pGI50 (converted)", "value": 3.16, "unit": "µM"}, {"measurement": "CC50", "setting": "NCI/ADR-RES; [19]", "value": "> 100", "unit": "µM"}, {"measurement": "TGI", "setting": "NCI/ADR-RES; read-out: pTGI (converted)", "value": 26.9, "unit": "µM"}, {"measurement": "growth at 1 µM", "setting": "[14]", "value": 101, "unit": "%"}, {"measurement": "GI50", "setting": "[15]; read-out: GI50", "value": 1.8, "unit": "µM"}, {"measurement": "LC50 (concentration killing 50% of starting cells)", "setting": "[15]; read-out: LC50", "value": 7.76, "unit": "µM"}, {"measurement": "TGI", "setting": "[15]; read-out: TGI", "value": 3.74, "unit": "µM"}, {"measurement": "GI50", "setting": "[15]; read-out: pGI50 (converted)", "value": 1.82, "unit": "µM"}, {"measurement": "LC50 (concentration killing 50% of starting cells)", "setting": "[15]; read-out: pLC50 (converted)", "value": 7.76, "unit": "µM"}, {"measurement": "TGI", "setting": "[15]; read-out: pTGI (converted)", "value": 3.72, "unit": "µM"}, {"measurement": "GI50", "setting": "[16]; read-out: GI50", "value": 2.15, "unit": "µM"}, {"measurement": "CC50", "setting": "[16]; [18]", "value": "> 100", "unit": "µM"}, {"measurement": "TGI", "setting": "[16]; read-out: TGI", "value": 6.13, "unit": "µM"}, {"measurement": "GI50", "setting": "[16]; read-out: pGI50 (converted)", "value": 2.14, "unit": "µM"}, {"measurement": "CC50", "setting": "[16]; [19]", "value": "> 100", "unit": "µM"}, {"measurement": "TGI", "setting": "[16]; read-out: pTGI (converted)", "value": 6.17, "unit": "µM"}, {"measurement": "growth at 1 µM", "setting": "KM12", "value": 86, "unit": "%"}, {"measurement": "growth at 0.01 µM", "setting": "[17]", "value": 101, "unit": "%"}, {"measurement": "growth at 100 µM", "setting": "MDA-MB-231", "value": -33, "unit": "%"}]}
